The source made the active and inactive calls. The calls are words filed in the database; no cut-off is given here.
Columns and labels:
HT-29 = assay: Cytotoxicity against human HT-29 cells assessed as growth inhibition after 48 hrs by MTT assay; format: functional, cell-based; details: HT-29, 48 h
Summary of the method: (§1)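 MTT assay. Cells seeded at 8000–10,000 viable cells per well and allowed 24 h before a 48 h compound exposure. MTT (5 mg/mL solution) added for a further 4 h, then formazan dissolved in DMSO. Absorbance read at 550 nm against a 690 nm reference. Two independent experiments in triplicate. IC50 by nonlinear regression, mean ± SD.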

MCF7 = assay: Cytotoxicity against human MCF7 cells assessed as growth inhibition after 48 hrs by MTT assay; format: functional, cell-based; details: MCF7, 48 h; summary of the method: as §1
NIH3T3 [1] = assay: Cytotoxicity against mouse NIH/3T3 cells assessed as growth inhibition after 48 hrs by MTT assay; format: functional, cell-based; details: NIH3T3, 48 h; summary of the method: as §1
AGS = assay: Cytotoxicity against human AGS cells assessed as growth inhibition after 48 hrs by MTT assay; format: functional, cell-based; summary of the method: as §1
Ovis aries [2] = species on record: Ovis aries; assay: Inhibition of sheep brain microtubule polymerization at 5 uM after 15 mins by UV-vis spectrophotometric analysis
Summary of the method: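 Purified tubulin (12 µM) in PEM buffer (100 mM PIPES pH 6.9, 1 mM MgSO4, 1 mM EGTA) preincubated 15 min with compound (5 µM final), then cooled to 0 °C. GTP added to 1 mM final. Assembly started by warming from 0 to 37 °C and followed by absorbance at 350 nm. Positive control at 2 µM final.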

Ovis aries [3] = species on record: Ovis aries; assay: Inhibition of sheep brain microtubule polymerization at 2 uM after 15 mins by UV-vis spectrophotometric analysis
Summary of the method: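 Purified microtubule protein preincubated 15 min with compound in PEM buffer (100 mM PIPES pH 6.9, 1 mM MgSO₄, 1 mM EGTA), then cooled to 0 °C. GTP added (1 mM final), and assembly started by warming from 0 to 37 °C. Polymerization followed as absorbance change at 350 nm.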

NIH3T3 [4] = assay: Cell cycle arrest in mouse NIH/3T3 cells assessed as accumulation at S phase at 0.10 uM after 24 hrs by propidium iodide staining-based FACS flow cytometric analysis (reference value: 24.39%); format: functional
NIH3T3 [5] = assay: Cell cycle arrest in mouse NIH/3T3 cells assessed as accumulation at G0/G1 phase at 0.10 uM after 24 hrs by propidium iodide staining-based FACS flow cytometric analysis (reference value: 39.91%); format: functional
NIH3T3 [6] = assay: Cell cycle arrest in mouse NIH/3T3 cells assessed as accumulation at G2/M phase at 0.10 uM after 24 hrs by propidium iodide staining-based FACS flow cytometric analysis (reference value: 35.70%); format: functional

microtubule polymerization inhibition (active/inactive call) (Ovis aries [2])	Compound	IC50 (HT-29)	IC50 (MCF7)	IC50 (NIH3T3 [1])	IC50 (AGS)	inhibition (Ovis aries [3])	Activity (NIH3T3 [4])	Activity (NIH3T3 [5])	Activity (NIH3T3 [6])
–	CCSc1nc(-c2cc(OC)c(OC)c(OC)c2)c(-c2ccccc2OC)[nH]1	18.6 µM	11 µM	36.2 µM	40.7 µM	–	–	–	–
Active	COc1ccc(-c2[nH]c(SC)nc2-c2cc(OC)c(OC)c(OC)c2)cc1OC	4.82 µM	4.04 µM	6.01 µM	10.6 µM	–	–	–	–
Active	CCSc1nc(-c2cc(OC)c(OC)c(OC)c2)c(-c2ccc(OC)cc2)[nH]1	0.36 µM	0.75 µM	0.26 µM	0.07 µM	–	–	–	–
–	CCSc1nc(-c2cc(OC)c(OC)c(OC)c2)c(-c2cccc(OC)c2OC)[nH]1	36.7 µM	22.9 µM	27.2 µM	39 µM	–	–	–	–
–	COc1ccccc1-c1[nH]c(SC)nc1-c1cc(OC)c(OC)c(OC)c1	21.7 µM	12.2 µM	38.7 µM	48.4 µM	–	–	–	–
–	COc1ccc(-c2[nH]c(SC)nc2-c2cc(OC)c(OC)c(OC)c2)c(OC)c1	18.6 µM	4.15 µM	11.9 µM	23.2 µM	–	–	–	–
Active	CCSc1nc(-c2cc(OC)c(OC)c(OC)c2)c(-c2ccc(OC)c(OC)c2)[nH]1	21 µM	13.2 µM	14.1 µM	37.2 µM	–	–	–	–
–	CCSc1nc(-c2cc(OC)c(OC)c(OC)c2)c(-c2cc(OC)c(OC)c(OC)c2)[nH]1	> 50 µM	–	> 50 µM	–	–	–	–	–
–	CCSc1nc(-c2cc(OC)c(OC)c(OC)c2)c(-c2ccc(OC)cc2OC)[nH]1	6.56 µM	3.55 µM	7.25 µM	18.6 µM	–	–	–	–
–	CCSc1nc(-c2ccc(OC)c(OC)c2)c(-c2ccc(OC)c(OC)c2)[nH]1	21.2 µM	15.1 µM	27.6 µM	33.6 µM	–	–	–	–
–	COc1cc(-c2nc(SC)[nH]c2-c2cccc(OC)c2OC)cc(OC)c1OC	27.5 µM	18.1 µM	30.2 µM	35.3 µM	–	–	–	–
–	COc1ccc(-c2nc(SC)[nH]c2-c2ccc(OC)c(OC)c2)cc1OC	24.1 µM	17.2 µM	35.8 µM	34.8 µM	–	–	–	–
–	COc1ccc(/C=C\c2cc(OC)c(OC)c(OC)c2)cc1O [COMBRETASTATIN A4]	0.18 µM	0.4 µM	0.02 µM	0.04 µM	Active	–	–	–
Active	COc1ccc(-c2[nH]c(SC)nc2-c2cc(OC)c(OC)c(OC)c2)cc1	0.25 µM	0.52 µM	0.06 µM	0.06 µM	–	7.07%	1.01%	91.93%
–	COc1cc(-c2nc(SC)[nH]c2-c2cc(OC)c(OC)c(OC)c2)cc(OC)c1OC	> 50 µM	–	> 50 µM	–	–	–	–	–

— ChEMBL document CHEMBL2380229, “Design, synthesis, cytotoxic evaluation and tubulin inhibitory activity of 4-aryl-5-(3,4,5-trimethoxyphenyl)-2-alkylthio-1H-imidazole derivatives” (Bioorg Med Chem, 2013)
